# Published values of several laboratories.
# Observed: metabolic stability
Compound,species,matrix,concentration,time,pH,setting,scaled CLint [mL/min/kg]
Cc1ccc(-c2nc3ccccc3s2)cc1NC(=O)c1cc([N+](=O)[O-])c(F)cc1F,CD-1 mouse,liver microsomes,1 µM,1 h,pH 7.4,,52
CCOc1c(O)cc(Br)c2c1CN1CCc3cc(OCC(F)F)c(O)cc3[C@@H]1C2,mouse,liver S9,2 µM,,pH 7.4,,1040
CCCN(C)Cc1cc(-c2[nH]c3cccc(F)c3c(=O)c2C)ccc1Cc1ccc(OC(F)(F)F)cc1,mouse,liver microsomes,,,,,1570
O=C(Nc1cncc(-c2nc3ccccc3o2)c1)c1ccc(N2CCNCC2)c([N+](=O)[O-])c1,CD-1 mouse,liver microsomes,1 µM,1 h,pH 7.4,,10
Cc1ccc(F)c2cc(C(=O)N[C@@H]3CCC[C@H](N4CCN(S(C)(=O)=O)CC4)C3)[nH]c12,mouse,hepatocytes,0.5 µM,1 h,,,328
CN[C@@H]1CCN(c2ccc(Nc3cc(NC4CC4)n4ncc(C#N)c4n3)cc2NC(C)=O)C1,male CD-1 mouse,hepatocytes,1 µM,,,serum-free,126
Cc1ccc(F)c2cc(C(=O)N[C@@H]3CCC[C@H](c4ccncc4)C3)[nH]c12,mouse,hepatocytes,0.5 µM,1 h,,,399
Cc1cc(Cl)c(Cl)cc1NC(=O)c1ccc(N2CCNCC2)c([N+](=O)[O-])c1,CD-1 mouse,liver microsomes,1 µM,1 h,pH 7.4,,21
COc1cc(C2Oc3cc([C@H]4Oc5cc(O)cc(O)c5C(=O)[C@@H]4O)ccc3OC2CO)ccc1O (stereo partly drawn),mouse,liver microsomes,1 µM,,,,66.5
Cc1ccc(-c2nc3ccccc3s2)cc1NC(=O)c1cc([N+](=O)[O-])c(N2CCN(C)CC2)cc1Cl,CD-1 mouse,liver microsomes,1 µM,1 h,pH 7.4,,105
Cc1ccc(F)c2cc(C(=O)N[C@@H]3CCC[C@H](N4CCN(C)C(=O)C4)C3)[nH]c12,mouse,hepatocytes,0.5 µM,1 h,,,164
O=c1ccc2ccc(O)cc2o1,mouse,liver S9,2 µM,,pH 7.4,,2120
Cc1cc(NC(=O)Cc2ccc(F)c(C#N)c2)n(CC2CCCCC2)n1,mouse,liver microsomes,,,,,2970
CC(=O)Nc1cc(Nc2cc(NC3CC3)n3ncc(C#N)c3n2)ccc1N(C)C[C@@H]1CCCN1,male CD-1 mouse,hepatocytes,1 µM,,,serum-free,171
O=C(c1ccc(F)cc1)C1CCN(CCn2c(=O)[nH]c3ccccc3c2=O)CC1,mouse,liver microsomes,,,,,376
